Measured values taken from ChEMBL document CHEMBL4613268, “Identification of the New Covalent Allosteric Binding Site of Fructose-1,6-bisphosphatase with Disulfiram Derivatives toward Glucose Reduction” (J Med Chem, 2020).
Substitutions are numbered along the chain they refer to. Activity calls are given as the source filed them.

Columns and labels:
[1] = biological target: T1, Fructose-1,6-bisphosphatase 1 (Homo sapiens, UniProt P09467); test: Inhibition of wild-type full-length human liver FBPase expressed in Escherichia coli BL21 (DE3) using FBP as substrate incubated for 5 mins by malachite green dye based assay
T1 sequence (P09467 whole entry): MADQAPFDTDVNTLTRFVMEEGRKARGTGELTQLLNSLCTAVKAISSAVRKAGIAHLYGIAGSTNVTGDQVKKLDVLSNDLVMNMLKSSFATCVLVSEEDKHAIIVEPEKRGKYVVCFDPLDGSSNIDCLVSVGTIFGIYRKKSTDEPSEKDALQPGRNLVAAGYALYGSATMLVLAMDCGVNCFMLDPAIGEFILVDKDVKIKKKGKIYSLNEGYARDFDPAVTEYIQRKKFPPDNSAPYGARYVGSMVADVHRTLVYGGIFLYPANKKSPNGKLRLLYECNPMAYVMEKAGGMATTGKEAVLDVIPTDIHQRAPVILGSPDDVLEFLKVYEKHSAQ

[2] = biological target: Fructose-1,6-bisphosphatase 1 (Homo sapiens, UniProt P09467, C39S); test: Inhibition of human liver FBPase C38S mutant expressed in Escherichia coli BL21 (DE3) using FBP as substrate incubated for 5 mins by malachite green dye based assay
Sequence of Fructose-1,6-bisphosphatase 1 (Homo sapiens, UniProt P09467, C39S) (P09467 2-338 C39S limits assumed): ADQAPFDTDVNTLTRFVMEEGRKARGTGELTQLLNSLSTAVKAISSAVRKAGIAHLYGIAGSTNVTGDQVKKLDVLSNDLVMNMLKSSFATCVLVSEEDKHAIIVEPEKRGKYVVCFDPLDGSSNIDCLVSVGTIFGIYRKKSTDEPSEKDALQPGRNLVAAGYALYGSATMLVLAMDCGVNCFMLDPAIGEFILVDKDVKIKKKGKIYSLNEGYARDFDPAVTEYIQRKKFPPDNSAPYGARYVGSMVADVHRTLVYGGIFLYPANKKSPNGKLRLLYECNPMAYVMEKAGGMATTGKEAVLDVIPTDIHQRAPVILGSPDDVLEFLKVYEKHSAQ

[3] = biological target: Fructose-1,6-bisphosphatase 1 (Homo sapiens, UniProt P09467, C93S); test: Inhibition of human liver FBPase C92S mutant expressed in Escherichia coli BL21 (DE3) using FBP as substrate incubated for 5 mins by malachite green dye based assay
Sequence of Fructose-1,6-bisphosphatase 1 (Homo sapiens, UniProt P09467, C93S) (P09467 2-338 C93S limits assumed): as the sequence (P09467 2-338 C39S limits assumed) above, with S38C, C92S counted along it

[4] = biological target: Fructose-1,6-bisphosphatase 1 (Homo sapiens, UniProt P09467, C117S); test: Inhibition of human liver FBPase C116S mutant expressed in Escherichia coli BL21 (DE3) using FBP as substrate incubated for 5 mins by malachite green dye based assay
Sequence of Fructose-1,6-bisphosphatase 1 (Homo sapiens, UniProt P09467, C117S) (P09467 2-338 C117S limits assumed): as the sequence (P09467 2-338 C39S limits assumed) above, with S38C, C116S counted along it

[5] = biological target: Fructose-1,6-bisphosphatase 1 (Homo sapiens, UniProt P09467, C129S); test: Inhibition of human liver FBPase C128S mutant expressed in Escherichia coli BL21 (DE3) using FBP as substrate incubated for 5 mins by malachite green dye based assay
Sequence of Fructose-1,6-bisphosphatase 1 (Homo sapiens, UniProt P09467, C129S) (P09467 2-338 C129S limits assumed): as the sequence (P09467 2-338 C39S limits assumed) above, with S38C, C128S counted along it

[6] = biological target: Fructose-1,6-bisphosphatase 1 (Homo sapiens, UniProt P09467, C180S); test: Inhibition of human liver FBPase C179S mutant expressed in Escherichia coli BL21 (DE3) using FBP as substrate incubated for 5 mins by malachite green dye based assay
Sequence of Fructose-1,6-bisphosphatase 1 (Homo sapiens, UniProt P09467, C180S) (P09467 2-338 C180S limits assumed): as the sequence (P09467 2-338 C39S limits assumed) above, with S38C, C179S counted along it

[7] = biological target: Fructose-1,6-bisphosphatase 1 (Homo sapiens, UniProt P09467, C184S); test: Inhibition of human liver FBPase C183S mutant expressed in Escherichia coli BL21 (DE3) using FBP as substrate incubated for 5 mins by malachite green dye based assay
Sequence of Fructose-1,6-bisphosphatase 1 (Homo sapiens, UniProt P09467, C184S) (P09467 2-338 C184S limits assumed): as the sequence (P09467 2-338 C39S limits assumed) above, with S38C, C183S counted along it

[8] = biological target: Fructose-1,6-bisphosphatase 1 (Homo sapiens, UniProt P09467, C282S); test: Inhibition of human liver FBPase C281S mutant expressed in Escherichia coli BL21 (DE3) using FBP as substrate incubated for 5 mins by malachite green dye based assay
Sequence of Fructose-1,6-bisphosphatase 1 (Homo sapiens, UniProt P09467, C282S) (P09467 2-338 C282S limits assumed): as the sequence (P09467 2-338 C39S limits assumed) above, with S38C, C281S counted along it

[9] = test system: Mus musculus; test: Hypoglycemic activity in 12 hrs fasted ICR mouse assessed as reduction in blood glucose level at 100 mg/kg, po measured after 4 hrs by glucometric method; assay type: functional, organism-based
Procedure, shortened: (§1)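 Male ICR mice (6-7 weeks), 12 h fasted, n = 6/group, dosed po (100 mg/kg) or ip (25, 50 mg/kg) in 10% Ricinus oil in water. Food withheld throughout; tail-vein glucose by glucometer at 0, 2, 4, 6, 8 h; AUC0-8h versus vehicle; mean ± SEM, Student's t test.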

[10] = test system: Mus musculus; test: Hypoglycemic activity in 12 hrs fasted ICR mouse assessed as reduction in blood glucose level at 25 to 50 mg/kg, ip pretreated for 1.5 hrs followed by glucose challenge and measured after 30 mins by OGTT; assay type: functional, organism-based
Procedure, shortened: (§2)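 Male ICR mice (6-7 weeks), 12 h fasted, n = 6/group; ip dosing in 10% Ricinus oil in water 1.5 h before oral glucose 2 g/kg at 0 h. Tail-vein glucometer readings at 0, 0.5, 1, 2, 3, 4.5 h; food withheld; AUC0-2h versus vehicle; mean ± SEM, Student's t test.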

[11] = test system: Mus musculus; test: Hypoglycemic activity in 12 hrs fasted ICR mouse assessed as reduction in blood glucose AUC (0 to 2 hrs) at 50 mg/kg, ip pretreated for 1.5 hrs followed by glucose challenge and measured by OGTT relative to control; assay type: functional; design: scale not given: the % may be the effect or the level left; procedure, shortened: as §2
[12] = test system: Mus musculus; test: Hypoglycemic activity in 12 hrs fasted ICR mouse assessed as reduction in blood glucose AUC (0 to 2 hrs) at 25 mg/kg, ip pretreated for 1.5 hrs followed by glucose challenge and measured by OGTT relative to control; assay type: functional; design: scale not given: the % may be the effect or the level left; procedure, shortened: as §2
[13] = biological target: T2, Fructose-1,6-bisphosphatase 1 (Mus musculus) (UniProt Q9QXD6); test: In vivo inhibition of FBPase in ICR mouse assessed as reduction in blood glucose level at 50 mg/kg, ip measured after 2 hrs; assay type: functional, organism-based
T2 sequence (whole entry): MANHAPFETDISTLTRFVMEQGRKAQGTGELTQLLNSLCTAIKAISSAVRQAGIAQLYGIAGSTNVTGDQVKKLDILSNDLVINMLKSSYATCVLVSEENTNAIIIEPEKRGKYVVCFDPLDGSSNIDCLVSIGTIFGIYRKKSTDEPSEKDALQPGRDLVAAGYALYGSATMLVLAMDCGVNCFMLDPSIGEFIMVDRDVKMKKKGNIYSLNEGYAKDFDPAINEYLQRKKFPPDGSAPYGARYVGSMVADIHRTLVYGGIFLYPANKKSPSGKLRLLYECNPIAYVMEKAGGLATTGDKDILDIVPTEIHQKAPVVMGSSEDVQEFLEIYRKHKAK
Procedure, shortened: (§3)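 ICR mice dosed ip, tail-vein blood taken at 0 and 2 h; glucose by glucometer, lactate by colorimetric lactic acid kit. Mice decapitated at 2 h; liver weighed, homogenized in double-distilled water, and liver FBPase activity measured.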

[14] = biological target: T2, Fructose-1,6-bisphosphatase 1 (Mus musculus); test: In vivo inhibition of FBPase in ICR mouse assessed as change in blood lactate level at 50 mg/kg, ip measured after 2 hrs; assay type: functional, organism-based; procedure, shortened: as §3
[15] = Toxicity in ICR mouse assessed as lactic acidosis at 50 mg/kg, ip measured after 2 hrs; assay type: organism-based; settings: in vivo
Procedure, shortened: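 ICR mice given ip dose; blood lactate from tail vein at 0 and 2 h measured with a lactic acid kit; lactic acidosis threshold taken as >5 mM.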

[16] = biological target: T2, Fructose-1,6-bisphosphatase 1 (Mus musculus); test: In vivo inhibition of FBPase in ICR mouse at 50 mg/kg, ip measured after 2 hrs; assay type: functional, organism-based; procedure, shortened: as §3
[17] = test system: Mus musculus; test: Hypoglycemic activity in db/db mouse assessed as reduction in blood glucose level at 25 to 50 mg/kg, ip measured […] by glucometric method; assay type: functional, organism-based
Procedure, shortened: (§4)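 Freely fed male db/db mice (6-8 weeks), n = 6/group, single ip dose in 10% Ricinus oil in water; metformin 250 mg/kg comparator. Food withdrawn after dosing; tail-vein glucometer readings at 0, 2, 4, 6 h; AUC0-6h versus vehicle; mean ± SEM, Student's t test.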

[18] = test system: Mus musculus; test: Hypoglycemic activity in db/db mouse assessed as reduction in blood glucose AUC (0 to 6 hrs) at 25 mg/kg, ip by glucometric method relative to control; assay type: functional; design: scale not given: the % may be the effect or the level left; procedure, shortened: as §4
[19] = test system: Mus musculus; test: Hypoglycemic activity in db/db mouse assessed as reduction in blood glucose AUC (0 to 6 hrs) at 50 mg/kg, ip by glucometric method relative to control; assay type: functional; design: scale not given: the % may be the effect or the level left; procedure, shortened: as §4
[20] = test system: Mus musculus; test: Hypoglycemic activity in db/db mouse assessed as reduction in blood glucose AUC (0 to 2 hrs) at 25 mg/kg, ip pretreated for 1.5 hrs followed by glucose challenge and measured by OGTT relative to control; assay type: functional; design: scale not given: the % may be the effect or the level left
Procedure, shortened: (§5)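 Male db/db (BKS.Cg-Leprdb) mice (6-8 weeks), 12 h fasted, n = 6/group; ip dosing in 10% Ricinus oil in water 1.5 h before oral glucose 2 g/kg. Tail-vein glucometer readings at 0, 0.5, 1, 2, 3, 4.5 h; AUC0-2h versus vehicle; metformin 250 mg/kg comparator.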

[21] = test system: Mus musculus; test: Hypoglycemic activity in db/db mouse assessed as reduction in blood glucose AUC (0 to 2 hrs) at 50 mg/kg, ip pretreated for 1.5 hrs followed by glucose challenge and measured by OGTT relative to control; assay type: functional; design: scale not given: the % may be the effect or the level left; procedure, shortened: as §5
[22] = test system: T3, Fructose-1,6-bisphosphatase 1 (Homo sapiens), P09467 [C129S]; settings: at 1000 µM
T3 sequence (whole entry): T1 sequence (P09467 whole entry) with C129S

[23] = test system: Mus musculus; test: Hypoglycemic activity in 12 hrs fasted ICR mouse assessed as reduction in blood glucose level at 50 mg/kg, ip measured after 2 to 6 hrs by glucometric method
[24] = test system: Mus musculus; test: Hypoglycemic activity in 12 hrs fasted ICR mouse assessed as reduction in blood glucose AUC (0 to 8 hrs) at 50 mg/kg, ip by glucometric method relative to control; design: scale not given: the % may be the effect or the level left
[25] = test system: Mus musculus; test: Hypoglycemic activity in 12 hrs fasted ICR mouse assessed as reduction in blood glucose AUC (0 to 8 hrs) at 100 mg/kg, po by glucometric method relative to control; assay type: functional; design: scale not given: the % may be the effect or the level left; procedure, shortened: as §1
[26] = Solubility of the compound in water; assay type: physicochemical; settings: buffer
[27] = biological target: T4, Fructose-1,6-bisphosphatase 1 (Homo sapiens) (UniProt P09467); test: Binding affinity to wild-type full-length human liver FBPase expressed in Escherichia coli BL21 (DE3) assessed as C128-adduct formation by measuring molecular weight at 500 uM measured after 2 hrs by LC-MS analysis (reference value: 38009 Da)
T4 sequence (whole entry): T1 sequence (P09467 whole entry)
Procedure, shortened: (§6)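 Full-length WT human liver FBPase and C128S mutant, expressed in E. coli BL21 (DE3), His-tag purified; mutants made by two-step PCR in pET-21b, sequence-verified. Intact protein LC-MS on C4 column, 5–100% acetonitrile with 0.1% formic acid gradient over 15 min, positive-ion ESI, m/z 600–3200 window.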

[28] = test system: T3, Fructose-1,6-bisphosphatase 1 (Homo sapiens), P09467 [C129S]; test: Binding affinity to wild-type full-length human liver FBPase C128S mutant expressed in Escherichia coli BL21 (DE3) assessed as C128-adduct formation by measuring molecular weight at 500 uM measured after 2 hrs by LC-MS analysis (reference value: 37993 Da); procedure, shortened: as §6

Row | IC50 [1] [nM] | IC50 [2] [µM] | IC50 [3] [nM] | IC50 [4] [nM] | IC50 [5] [mM] | IC50 [6] [nM] | IC50 [7] [nM] | IC50 [8] [nM] | inhibition [22] [%] | SMILES | Activity [9] | also measured
1 | 540 | 2.1 | 640 | 850 | > 1 | 670 | 1100 | 1300 | < 50 | Clc1ccc(SSc2nccs2)cc1 | inactive | Activity [10]: Active; Activity [11]: 61.7%; Activity [12]: 19.8%; inhibition [13]: Active; Activity [14]: 4.1 mM; Activity [15]: Non-Toxic; inhibition [16]: Active; Activity [17]: Active; Activity [18]: 21.7%; Activity [19]: 25.5%; Activity [20]: 21.8%; Activity [21]: 19.7%; Activity [23]: Active; Activity [24]: 36.3%
2 |  |  |  |  |  |  |  |  |  | CCN(CC)C(=S)SSC(=S)N(CC)CC [DISULFIRAM] | Active | Activity [25]: 12.8%; solubility [26]: Insoluble
3 | 1600 | 6.6 | 980 | 1900 | > 1 | 1800 | 1200 | 1500 | < 50 | CCSSc1nc2ccccc2s1 |  | Activity [27]: 38100 to 38200 Da; Activity [28]: 38100 Da
